Assay [1] concerns the target Dual specificity tyrosine-phosphorylation-regulated kinase 1B (Homo sapiens) (UniProt Q9Y463). Kind of assay: Inhibition of wild-type human full length DYRK1B (M1 to S629 residues) expressed in Escherichia coli BL21 assessed as residual activity at 1000 nM after 30 mins by Kinomescan method relative to control. Summed up:
(§1)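 Single-concentration screen at 1 µM across a 456-kinase KINOMEscan panel. The read-out is Percent Control for each kinase.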

The target of assay [2] is Serine/threonine-protein kinase 4 (Homo sapiens) (UniProt Q13043). The experiment in a line: Inhibition of wild-type human full length MST1 (M1 to F487 residues) expressed in Escherichia coli BL21 assessed as residual activity at 1000 nM after 30 mins by Kinomescan method relative to control. Summed up: as §1
Assay [3] concerns the target Serine/threonine-protein kinase TAO2 (Homo sapiens) (UniProt Q9UL54). The experiment in a line: Inhibition of wild-type human partial length TAOK2 (M1 to A320 residues) expressed in HEK293 cells assessed as residual activity at 1000 nM after 30 mins by Kinomescan method relative to control. Format: cell-based.
Assay [4] concerns the target NT-3 growth factor receptor (Homo sapiens) (UniProt Q16288). Kind of assay: Inhibition of wild-type human partial length TRKC (Q531 to G825 residues) expressed in HEK293 cells assessed as residual activity at 1000 nM after 30 mins by Kinomescan method relative to control. Format: cell-based.
The target of assay [5] is Serine/threonine-protein kinase Nek2 (Homo sapiens) (UniProt P51955). Kind of assay: Inhibition of wild-type human partial length NEK2 (M1 to K309 residues) expressed in Escherichia coli BL21 assessed as residual activity at 1000 nM after 30 mins by Kinomescan method relative to control.
The target of assay [6] is Inhibitor of nuclear factor kappa-B kinase subunit beta (Homo sapiens) (UniProt O14920). The experiment in a line: Inhibition of wild-type human full length IKK-beta (M1 to S756 residues) expressed in HEK293 cells assessed as residual activity at 1000 nM after 30 mins by Kinomescan method relative to control. In kind it is cell-based. Summed up: as §1
Assay [7] has as its target Mitogen-activated protein kinase 13 (Homo sapiens) (UniProt O15264). The experiment in a line: Inhibition of wild-type human full length p38-delta (M1 to L365 residues) expressed in Escherichia coli BL21 assessed as residual activity at 1000 nM after 30 mins by Kinomescan method relative to control.
Assay [8] deals with Phosphorylase b kinase gamma catalytic chain, liver/testis isoform (Homo sapiens) (UniProt P15735). Kind of assay: Inhibition of wild-type human partial length PHKG2 (M1 to W300 residues) expressed in Escherichia coli BL21 assessed as residual activity at 1000 nM after 30 mins by Kinomescan method relative to control.
For assay [9], the target named is Fibroblast growth factor receptor 4 (Homo sapiens, UniProt P22455). The experiment in a line: Inhibition of wild-type human partial length FGFR4 (G402 to E713 residues) expressed in Escherichia coli BL21 assessed as residual activity at 1000 nM after 30 mins by Kinomescan method relative to control.
For assay [10], the target named is Cyclin-dependent kinase 11B (Homo sapiens) (UniProt P21127). The experiment in a line: Inhibition of wild-type human partial length CDC2L1 (P353 to G692 residues) expressed in Escherichia coli BL21 assessed as residual activity at 1000 nM after 30 mins by Kinomescan method relative to control.
Assay [11] has as its target Serine/threonine-protein kinase 33 (Homo sapiens) (UniProt Q9BYT3). The experiment in a line: Inhibition of wild-type human full length STK33 (M1 to L514 residues) expressed in Escherichia coli BL21 assessed as residual activity at 1000 nM after 30 mins by Kinomescan method relative to control.
For assay [12], the target named is Serine/threonine-protein kinase SIK3 (Homo sapiens) (UniProt Q9Y2K2). The experiment in a line: Inhibition of wild-type human partial length QSK (A90 to L395 residues) expressed in HEK293 cells assessed as residual activity at 1000 nM after 30 mins by Kinomescan method relative to control. Format: cell-based.
Assay [13] concerns the target Cyclin-dependent kinase 14 (Homo sapiens) (UniProt O94921). Kind of assay: Inhibition of wild-type human full length PFTK1 (M1 to H451 residues) expressed in Escherichia coli BL21 assessed as residual activity at 1000 nM after 30 mins by Kinomescan method relative to control. An outline of the steps: as §1
The target of assay [14] is Serine/threonine-protein kinase Nek3 (Homo sapiens) (UniProt P51956). Kind of assay: Inhibition of wild-type human full length NEK3 (M1 to R506 residues) expressed in HEK293 cells assessed as residual activity at 1000 nM after 30 mins by Kinomescan method relative to control. Format: cell-based. Summed up:
as §1

In assay [15] the target is Dual serine/threonine and tyrosine protein kinase (Homo sapiens) (UniProt Q6XUX3). The experiment in a line: Inhibition of wild-type human full length RIPK5 (M1 to T929 residues) expressed in HEK293 cells assessed as residual activity at 1000 nM after 30 mins by Kinomescan method relative to control. In kind it is cell-based.
In assay [16] the target is SRSF protein kinase 3 (Homo sapiens) (UniProt Q9UPE1). The experiment in a line: Inhibition of wild-type human partial length SRPK3 (P41 to P567 residues) expressed in Escherichia coli BL21 assessed as residual activity at 1000 nM after 30 mins by Kinomescan method relative to control.
Assay [17] has as its target Ephrin type-A receptor 7 (Homo sapiens) (UniProt Q15375). Kind of assay: Inhibition of wild-type human partial length EPHA7 (Y608 to S912 residues) expressed in Escherichia coli BL21 assessed as residual activity at 1000 nM after 30 mins by Kinomescan method relative to control.
In assay [18] the target is Proto-oncogene tyrosine-protein kinase ROS (Homo sapiens) (UniProt P08922). The experiment in a line: Inhibition of wild-type human partial length ROS1 (A1921 to N2240 residues) expressed in Escherichia coli BL21 assessed as residual activity at 1000 nM after 30 mins by Kinomescan method relative to control.
For assay [19], the system named is Epidermal growth factor receptor (Homo sapiens), P00533 [L858R,T790M]. The experiment in a line: Inhibition of human partial length EGFR L858R/T790M double mutant (R669 to V1011 residues) expressed in HEK293 cells assessed as residual activity at 1000 nM after 30 mins by Kinomescan method relative to control. Format: cell-based. An outline of the steps:
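KINOMEscan binding panel of 456 kinases, with the test compound at a single concentration of 1 µM. Read-out is Percent Control.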

The subject of assay [20] is Mycobacterium tuberculosis. The experiment in a line: Inhibition of wild-type Mycobacterium tuberculosis partial length PKNB (M1 to G279 residues) expressed in HEK293 cells assessed as residual activity at 1000 nM after 30 mins by Kinomescan method relative to control. In kind it is cell-based. Summed up: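 Single-point screen at a fixed 1 µM, run within a 456-kinase DiscoveRx KINOMEscan panel. Each kinase's read-out is Percent Control, i.e. signal relative to a control without compound. Hits were scored by a Percent Control < 35 cut-off, and an S(35) selectivity score was calculated across the non-mutant kinases.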

In assay [21] the target is Serine/threonine-protein kinase Chk2 (Homo sapiens) (UniProt O96017). The experiment in a line: Inhibition of wild-type human partial length CHEK2 (S253 to E574 residues) expressed in Escherichia coli BL21 assessed as residual activity at 1000 nM after 30 mins by Kinomescan method relative to control.
Sequence of Serine/threonine-protein kinase Chk2 (Homo sapiens) (O96017 whole entry, the tested form may be a part): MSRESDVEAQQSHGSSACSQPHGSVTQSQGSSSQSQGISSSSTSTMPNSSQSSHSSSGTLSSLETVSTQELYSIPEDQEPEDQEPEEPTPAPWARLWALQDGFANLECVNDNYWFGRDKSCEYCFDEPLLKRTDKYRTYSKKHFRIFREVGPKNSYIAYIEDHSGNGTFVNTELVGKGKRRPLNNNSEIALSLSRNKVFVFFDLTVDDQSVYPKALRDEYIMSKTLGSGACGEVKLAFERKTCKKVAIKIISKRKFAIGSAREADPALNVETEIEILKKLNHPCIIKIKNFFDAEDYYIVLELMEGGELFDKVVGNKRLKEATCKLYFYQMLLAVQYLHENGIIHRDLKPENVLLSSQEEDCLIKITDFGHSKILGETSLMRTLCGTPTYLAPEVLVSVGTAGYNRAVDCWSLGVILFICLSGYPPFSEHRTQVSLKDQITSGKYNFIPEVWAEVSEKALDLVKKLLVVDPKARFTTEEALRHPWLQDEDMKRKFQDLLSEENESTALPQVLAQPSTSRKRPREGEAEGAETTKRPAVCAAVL

Sequence of Fibroblast growth factor receptor 4 (P22455 22-802 limits assumed): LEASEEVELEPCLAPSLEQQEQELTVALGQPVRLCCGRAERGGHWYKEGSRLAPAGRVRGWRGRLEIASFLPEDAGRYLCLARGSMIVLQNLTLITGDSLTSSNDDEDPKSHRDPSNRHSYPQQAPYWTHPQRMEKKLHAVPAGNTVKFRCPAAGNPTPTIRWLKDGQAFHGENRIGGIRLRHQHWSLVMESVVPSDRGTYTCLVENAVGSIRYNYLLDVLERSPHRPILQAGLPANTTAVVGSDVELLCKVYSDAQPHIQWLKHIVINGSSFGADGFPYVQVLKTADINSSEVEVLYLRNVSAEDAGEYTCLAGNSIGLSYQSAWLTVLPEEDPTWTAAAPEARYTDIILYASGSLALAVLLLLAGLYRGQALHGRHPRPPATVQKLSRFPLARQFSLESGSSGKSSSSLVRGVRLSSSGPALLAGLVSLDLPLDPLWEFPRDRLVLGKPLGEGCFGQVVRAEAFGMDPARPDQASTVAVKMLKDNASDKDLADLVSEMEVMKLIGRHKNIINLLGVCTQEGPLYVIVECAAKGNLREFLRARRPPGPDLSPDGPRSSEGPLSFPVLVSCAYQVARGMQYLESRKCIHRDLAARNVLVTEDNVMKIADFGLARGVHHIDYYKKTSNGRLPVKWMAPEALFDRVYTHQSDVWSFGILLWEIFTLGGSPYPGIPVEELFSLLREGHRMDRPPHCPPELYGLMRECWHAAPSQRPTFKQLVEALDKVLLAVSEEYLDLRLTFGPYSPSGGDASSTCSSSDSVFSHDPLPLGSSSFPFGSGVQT
Sequence of Inhibitor of nuclear factor kappa-B kinase subunit beta (Homo sapiens) (O14920 whole entry, the tested form may be a part): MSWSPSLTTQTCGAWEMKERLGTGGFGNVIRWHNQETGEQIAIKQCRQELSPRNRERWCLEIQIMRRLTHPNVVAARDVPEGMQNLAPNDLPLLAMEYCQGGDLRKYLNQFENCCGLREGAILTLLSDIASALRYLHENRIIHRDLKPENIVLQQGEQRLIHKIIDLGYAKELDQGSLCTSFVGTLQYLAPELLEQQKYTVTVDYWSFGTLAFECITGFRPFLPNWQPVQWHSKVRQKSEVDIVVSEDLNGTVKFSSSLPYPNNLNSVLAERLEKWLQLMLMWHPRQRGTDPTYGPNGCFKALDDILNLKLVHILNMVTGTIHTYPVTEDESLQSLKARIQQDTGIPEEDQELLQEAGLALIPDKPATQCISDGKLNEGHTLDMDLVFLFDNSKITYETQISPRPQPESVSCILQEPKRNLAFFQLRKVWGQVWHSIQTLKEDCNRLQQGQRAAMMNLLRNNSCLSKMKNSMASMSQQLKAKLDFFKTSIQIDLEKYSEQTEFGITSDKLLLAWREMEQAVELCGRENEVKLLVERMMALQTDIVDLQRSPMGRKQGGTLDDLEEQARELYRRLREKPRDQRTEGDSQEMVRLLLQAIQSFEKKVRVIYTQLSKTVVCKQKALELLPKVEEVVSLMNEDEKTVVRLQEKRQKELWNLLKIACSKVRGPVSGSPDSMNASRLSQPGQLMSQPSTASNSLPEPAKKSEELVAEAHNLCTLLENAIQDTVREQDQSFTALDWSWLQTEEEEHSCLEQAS
Sequence of NT-3 growth factor receptor (Homo sapiens) (Q16288 32-839 limits assumed): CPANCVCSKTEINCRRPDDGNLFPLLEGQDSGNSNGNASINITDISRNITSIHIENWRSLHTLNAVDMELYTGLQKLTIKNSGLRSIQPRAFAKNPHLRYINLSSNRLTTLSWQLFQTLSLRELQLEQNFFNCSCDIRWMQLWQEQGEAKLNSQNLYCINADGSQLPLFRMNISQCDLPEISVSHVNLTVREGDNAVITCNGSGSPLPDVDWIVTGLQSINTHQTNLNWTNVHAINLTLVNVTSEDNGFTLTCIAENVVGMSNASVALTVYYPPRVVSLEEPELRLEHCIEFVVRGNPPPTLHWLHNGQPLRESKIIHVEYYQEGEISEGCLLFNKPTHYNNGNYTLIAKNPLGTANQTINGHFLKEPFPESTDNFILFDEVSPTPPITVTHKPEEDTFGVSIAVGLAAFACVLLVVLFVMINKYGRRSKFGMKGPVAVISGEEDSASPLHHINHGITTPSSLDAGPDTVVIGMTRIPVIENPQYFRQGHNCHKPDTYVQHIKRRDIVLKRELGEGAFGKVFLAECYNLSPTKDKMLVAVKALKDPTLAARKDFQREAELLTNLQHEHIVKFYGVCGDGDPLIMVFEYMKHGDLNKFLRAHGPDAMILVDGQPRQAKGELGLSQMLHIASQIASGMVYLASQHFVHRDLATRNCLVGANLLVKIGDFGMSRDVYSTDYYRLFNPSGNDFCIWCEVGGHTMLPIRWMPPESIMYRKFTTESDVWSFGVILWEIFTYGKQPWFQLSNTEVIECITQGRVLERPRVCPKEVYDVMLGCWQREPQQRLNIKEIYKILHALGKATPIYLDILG
Sequence of Serine/threonine-protein kinase 4 (Homo sapiens) (Q13043 whole entry, the tested form may be a part): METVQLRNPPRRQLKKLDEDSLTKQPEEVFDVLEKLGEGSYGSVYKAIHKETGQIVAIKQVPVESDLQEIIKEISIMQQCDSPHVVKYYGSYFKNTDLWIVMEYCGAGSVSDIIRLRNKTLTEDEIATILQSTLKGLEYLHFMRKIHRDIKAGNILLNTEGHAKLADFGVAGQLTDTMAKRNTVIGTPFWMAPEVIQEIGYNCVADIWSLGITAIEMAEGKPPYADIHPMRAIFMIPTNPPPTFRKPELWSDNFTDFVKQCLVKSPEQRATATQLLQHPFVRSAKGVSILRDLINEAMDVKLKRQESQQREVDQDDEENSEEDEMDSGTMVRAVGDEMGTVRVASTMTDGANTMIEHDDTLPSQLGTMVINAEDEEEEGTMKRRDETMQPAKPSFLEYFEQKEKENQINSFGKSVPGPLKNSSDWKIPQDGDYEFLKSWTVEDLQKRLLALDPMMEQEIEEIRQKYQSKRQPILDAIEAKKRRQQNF
Sequence of Serine/threonine-protein kinase TAO2 (Homo sapiens) (Q9UL54 whole entry, the tested form may be a part): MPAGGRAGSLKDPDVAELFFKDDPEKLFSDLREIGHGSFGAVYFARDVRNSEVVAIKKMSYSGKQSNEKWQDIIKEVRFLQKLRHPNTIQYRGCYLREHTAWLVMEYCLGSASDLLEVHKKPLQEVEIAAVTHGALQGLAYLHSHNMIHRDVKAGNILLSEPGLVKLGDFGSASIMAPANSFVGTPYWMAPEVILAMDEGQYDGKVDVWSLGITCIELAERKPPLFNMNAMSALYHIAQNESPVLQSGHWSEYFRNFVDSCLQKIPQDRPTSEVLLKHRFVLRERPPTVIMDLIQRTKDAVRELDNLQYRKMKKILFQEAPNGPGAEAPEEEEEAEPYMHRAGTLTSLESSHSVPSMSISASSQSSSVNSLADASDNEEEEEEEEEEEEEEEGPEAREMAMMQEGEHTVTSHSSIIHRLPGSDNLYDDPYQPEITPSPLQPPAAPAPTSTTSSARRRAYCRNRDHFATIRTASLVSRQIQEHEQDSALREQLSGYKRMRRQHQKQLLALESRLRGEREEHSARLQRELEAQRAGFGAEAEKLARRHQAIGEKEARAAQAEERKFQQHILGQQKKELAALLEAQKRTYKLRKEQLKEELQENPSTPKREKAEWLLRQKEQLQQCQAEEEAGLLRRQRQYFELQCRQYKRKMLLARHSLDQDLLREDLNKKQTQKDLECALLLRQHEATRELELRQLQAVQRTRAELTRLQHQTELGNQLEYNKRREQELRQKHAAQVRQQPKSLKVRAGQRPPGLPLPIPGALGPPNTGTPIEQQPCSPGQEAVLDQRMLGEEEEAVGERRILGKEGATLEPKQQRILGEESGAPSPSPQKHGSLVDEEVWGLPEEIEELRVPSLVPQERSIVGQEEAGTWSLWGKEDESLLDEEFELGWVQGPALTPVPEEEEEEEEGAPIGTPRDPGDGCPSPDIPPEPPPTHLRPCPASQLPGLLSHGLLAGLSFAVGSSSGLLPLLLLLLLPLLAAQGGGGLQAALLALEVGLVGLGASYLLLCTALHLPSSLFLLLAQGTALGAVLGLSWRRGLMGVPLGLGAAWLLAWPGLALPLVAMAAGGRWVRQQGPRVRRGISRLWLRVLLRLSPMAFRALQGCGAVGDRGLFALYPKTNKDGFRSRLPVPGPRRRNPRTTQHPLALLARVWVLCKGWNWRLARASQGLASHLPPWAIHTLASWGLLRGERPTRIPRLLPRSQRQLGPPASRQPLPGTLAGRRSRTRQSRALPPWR
Sequence of Serine/threonine-protein kinase Nek2 (Homo sapiens) (P51955 whole entry, the tested form may be a part): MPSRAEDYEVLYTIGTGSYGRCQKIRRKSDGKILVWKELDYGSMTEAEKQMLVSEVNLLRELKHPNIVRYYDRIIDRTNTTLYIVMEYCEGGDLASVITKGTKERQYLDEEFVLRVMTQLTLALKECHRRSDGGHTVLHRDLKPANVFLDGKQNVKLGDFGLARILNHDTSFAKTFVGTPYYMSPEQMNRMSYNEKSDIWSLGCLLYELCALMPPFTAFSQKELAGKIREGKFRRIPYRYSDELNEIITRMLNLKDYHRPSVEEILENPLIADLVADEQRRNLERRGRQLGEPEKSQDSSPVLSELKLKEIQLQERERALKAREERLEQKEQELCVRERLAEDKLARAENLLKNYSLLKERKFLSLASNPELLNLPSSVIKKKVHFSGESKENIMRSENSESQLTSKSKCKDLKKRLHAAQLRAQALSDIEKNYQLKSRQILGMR

For the compound `COc1cc(OC)c(Cl)c(N2Cc3cnc(Nc4ccc(F)cc4)nc3N(C3CCN(C(=O)/C=C/CN(C)C)CC3)C2=O)c1Cl`, the Activity in [1] is 81%; in assay [2], 81%; in [3], 6.2%; in assay [4], 100%; in assay [5] it was 53%; in assay [6], 100%. For the same compound, the Activity in assay [7] amounted to 90%; in assay [8], 98%; in assay [9] it was 1%; in [10], 100%; in assay [11], 100%; in assay [12] it was 100%. Moreover, the Activity in assay [13] came out at 92%; in assay [14], 79%; in [15], 100%; in [16], 86%; in assay [17] it was 99%; in assay [18] it was 95%. Moreover, the Activity in [19] amounted to 94%; in assay [20], 100%; in assay [21] it was 100%.

Source of the values: ChEMBL document CHEMBL4043093, “2-Oxo-3, 4-dihydropyrimido[4, 5-d]pyrimidinyl derivatives as new irreversible pan fibroblast growth factor receptor (FGFR) inhibitors” (Eur J Med Chem, 2017).
